Source: PubChem (several laboratories)
Rows were chosen to be rich in hits. Some 2% of all compounds tested hit in one or more screens of this group.
UPR CHOP act: activators of apoptotic CHOP UPR arm, primary screen, cell-based, CHO-CHOP luciferase reporter, luminescence, uHTS. UPR activation; percent of tunicamycin response over DMSO baseline. activation, % at 10 µM. hit rate 0.34% among 330,000. AID 449763, 2010;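 active means at 10 µM dose, activation of 40% or more, normalized to positive control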;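 further: 100% = tunicamycin at 10 µg/mL and 0% = DMSO alone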
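Material: CHO-CHOP cells, stable luciferase reporter of PERK-eIF2a-CHOP signalling; quantity: 500 reporter cells seeded per well; buffer or medium: F12 medium containing 10% fetal bovine serum; compound: one dose, 10 µM in 0.5% DMSO; incubation: 6 h compound treatment, 37 °C; measured by: Steady-Glo luciferase luminescence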
MC4R antag cAMP: MC4R antagonists of cAMP signaling, primary screen, cell-based, TR-FRET, antagonist arm of biased-ligand search; AID 540295, 2011; Melanocortin receptor 4 (Homo sapiens), P32245; inhibition, % at 6.5 µM; hit rate 0.48% among 360,000; MC4R-expressing cells, MTII-stimulated cAMP, LANCE TR-FRET;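 active means inhibition above its plate's cutoff, the mean of tested wells on that plate plus 3 SD, cut at about 29% in these data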;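 further: 0% = Melanotan II alone and 100% = Melanotan II plus saturating MCL0020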
Target sequence (P32245 whole entry, looked up): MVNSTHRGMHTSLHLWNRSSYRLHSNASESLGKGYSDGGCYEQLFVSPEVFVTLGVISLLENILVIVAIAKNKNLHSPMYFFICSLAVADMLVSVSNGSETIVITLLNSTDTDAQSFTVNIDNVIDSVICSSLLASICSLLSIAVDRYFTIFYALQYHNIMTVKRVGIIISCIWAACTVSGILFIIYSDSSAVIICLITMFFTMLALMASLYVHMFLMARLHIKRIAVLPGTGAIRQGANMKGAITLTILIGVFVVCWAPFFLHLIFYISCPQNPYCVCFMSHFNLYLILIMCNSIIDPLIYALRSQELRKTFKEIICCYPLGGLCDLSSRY
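System: U2OS-MC4R stable cell line; Technique: Eu-cAMP/anti-cAMP TR-FRET, emission 671 nm; Repeats: single well per compound; Also added: Melanotan II; Dosing: one concentration, 6.5 µM nominal; Schedule: 30-min compound, 1-h challenge, 1-h detection, room temperature.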
XBP1 UPR activ: activators of adaptive XBP1 UPR arm, primary screen, cell-based, CHO-XBP1 luciferase reporter, luminescence, uHTS; hit rate 0.33% among 330,000; IRE1-XBP1 UPR activation; percent of tunicamycin response, DMSO as zero; activation, % at 20 µM;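 active means versus positive control, 20 µM dose yields 30% or more activation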;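 further: 100% = tunicamycin at 10 µg/mL and 0% = DMSO only wells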
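Material: CHO cell line with stable XBP1 luciferase reporter; schedule: 16-18 h cell attachment at 37 °C, then 6 h compound exposure; signal: glow luminescence from Steady-Glo reagent; medium: serum-containing F12 medium, 10% FBS; benchmarks: tunicamycin 10 µg/mL and vehicle-only wells; read-out: percent activation relative to tunicamycin reference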
Bfl-1 A1 inh: caspase 3/7 activation in MEF A1-2A-BIM cells, primary screen, A1 inhibitor project, cell-based, luminescence, HTS; caspase activation, % (no concentration beside the values); Caspase-Glo 3/7 luminescence, 3 h; percent of clofoctol response, vehicle zero; hit rate 0.066% among 330,000;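 active means over half of replicate activation scores above 10%, or exactly half above 10 with the replicate mean above 10; inconclusive means replicate mean below 10 yet half the replicates above 10; inactive means over half of replicates below 10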
MC4R ag barr: MC4R agonists recruiting beta-arrestin, primary screen, cell-based, luminescence, agonist arm of biased-ligand search; U2OS MC4R beta-arrestin complementation; percent of melanotan II response, DMSO zero; hit rate 0.98% among 360,000; Melanocortin receptor 4 (Homo sapiens), P32245; activation, % at 8.9 µM;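 active means activation above a per-plate cutoff, the mean activation of sample wells on that plate plus 3 SD, cut at about 8% in these data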
U2OS cAMP counter: nonselective cAMP signaling inhibitors, parental cells, counter-screen for MC4R biased antagonist project, cell-based, TR-FRET, U2OS, forskolin, triplicate. hit rate 26% among 1,600. shares compounds with MC4R antag cAMP. LANCE TR-FRET. inhibition, % at 6.5 µM. AID 602193, 2012;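 active means mean inhibition over triplicates above the low-control well mean plus 3 SD, set per campaign, cut at about 13% in these data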;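 further: signal is single emission at 671 nm which falls as cellular cAMP rises; 0% = forskolin-stimulated wells and 100% = buffer without forskolin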
MC4R antag conf: MC4R cAMP antagonists, retest, confirmation, cell-based, TR-FRET; inhibition, % at 6.5 µM; MC4R-expressing cells, MTII-stimulated cAMP; hit rate 27% among 1,600; shares compounds with MC4R antag cAMP; in the data active means inhibition above about 29%;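 further: 0% = agonist stimulated wells alone and 100% = agonist stimulated wells plus saturating reference antagonist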
The depositor's hits bear a star; u = inconclusive; x = no result given.

SMILES	UPR CHOP act	MC4R antag cAMP	XBP1 UPR activ	Bfl-1 A1 inh	MC4R ag barr	U2OS cAMP counter	MC4R antag conf
C[C@@H]1CN([C@H](C)CO)C(=O)CCCn2cc(nn2)CO[C@H]1CN(C)S(=O)(=O)c1cccc(C#N)c1	x	1	x	x	0	x	x
O=C(Nc1ccc(F)cc1)c1oc2ccccc2c1NC(=O)C1CCCC1	1	5	1	0	5	x	x
Cc1cc(O)c(C(=O)/C=C/c2ccc(Cl)cc2)c(=O)o1	5	2	-5	-1	1	x	x
COc1ccc(Nc2nc(-c3ccccc3)nc3ccccc23)c(OC)c1	-2	-6	2	0	1	x	x
CCC(=O)Nc1cc(-c2nn(C)c(=O)c3ccccc23)ccc1OC	0	18	1	1	-2	x	x
Cc1noc(C)c1-c1ccc(C(=O)Nc2cccc(C(F)(F)F)c2)c2occc12	x	9	x	x	0	x	x
OC(CNC1CCCCC1)CON=C1CCSc2c(Cl)cccc21 (centres undefined)	x	-2	x	x	6	x	x
CC(=O)NCC(c1cccs1)S(=O)(=O)c1ccc(F)cc1 (centres undefined)	-4	33*	-2	0	1	5	6
O=C(Nc1cc(Cl)ccc1-n1cncn1)c1cc(F)c(F)c(F)c1F	0	31*	0	-1	1	24*	50*
O=c1ccn2c(n1)SC(c1ccccc1)C2 (centres undefined)	x	6	x	x	1	x	x
CCOC(=O)C1=C(C)N=c2s/c(=C/c3ccc(OCC(=O)O)cc3)c(=O)n2C1c1ccc(F)cc1 (centres undefined)	1	30*	0	0	0	2	-5
COc1cccc(-c2sc3ccc(OC)cc3c2C#CC2(O)CCCCC2)c1	0	2	-2	0	0	x	x
COc1ccccc1NC(=O)NC1CCS(=O)(=O)C1 (centres undefined)	3	34*	13	-1	-1	2	5
O=C(NCCN1CCN(c2cccc(Cl)c2)CC1)Nc1ccccc1	1	14	0	0	1	x	x
CS(=O)(=O)Nc1cccc(-c2cc(NC=O)c3ncc(-c4ccc(F)c(Cl)c4)n3c2)c1	x	-7	x	x	-1	x	x
CCC(CC)C(=O)N(C)c1c(C)nc2c(OCCC3CCCCC3)cccn12	x	13	x	x	0	x	x
CCCCN(C)C(=O)c1nc2ccccn2c1CN1CCN(C/C=C/c2ccccc2)CC1	2	35*	0	1	-1	-3	4
Cc1onc(-c2c(F)cccc2Cl)c1C(=O)Nc1nnc(C(F)(F)F)s1	1	48*	-3	0	-4	36*	74*
Cc1cc(NC(=O)CSc2nc(-c3ccccc3)c(C#N)c(=O)[nH]2)no1	-1	35*	1	x	2	26*	50*
O=C(Oc1ccc(C(=S)N2CCOCC2)cc1)c1ccc([N+](=O)[O-])cc1	0	34*	-2	0	0	-1	-18
Cc1cccc(-c2nsc(SCC(=O)Nc3ccc4c(c3)OCO4)n2)c1	1	4	1	-1	3	x	x
CCOCCC(=O)Nc1ccc2c(c1)c(=O)n(C)n2CC=C(C)C	x	-2	x	x	-1	x	x
COc1ccc(C(=O)/C=C/C(=O)N(CC(=O)NC2CCCCC2)Cc2cccs2)c(O)c1	-9	32*	-9	26*	-6	10	23
COc1ccccc1-c1cnc(C(O)c2cc(C)c(OC)c(C)c2)[nH]1 (centres undefined)	x	-3	x	x	0	x	x
Cc1cc(/C=C2/NC(=O)N(Cc3ccccc3F)C2=O)c(C)n1C	3	35*	-2	0	0	2	5
SMILES	UPR CHOP act	MC4R antag cAMP	XBP1 UPR activ	Bfl-1 A1 inh	MC4R ag barr	U2OS cAMP counter	MC4R antag conf
Cc1[nH]c(=O)[nH]c(=O)c1S(=O)(=O)Nc1cccc([N+](=O)[O-])c1C	1	30*	-1	0	0	1	-8
CC1=CC(=O)C(C(C)C)=C/C1=N/OS(=O)(=O)c1ccccc1	-9	71*	-8	27*	31*	36*	91*
Cc1ccc(N2CCN(C(=O)c3cccc([N+](=O)[O-])c3)CC2)cc1Cl	-2	33*	-2	0	0	0	-10
CCC(C)(C)NC(=O)CN(CC1CCCO1)C(=O)CCC(=O)Nc1nccs1 (centres undefined)	1	35*	-1	0	0	-4	-6
CCN(CC)S(=O)(=O)c1ccc(NC(=O)Nc2cccc(C(F)(F)F)c2)cc1	15	3	7	0	0	x	x
O=C(Nc1ccccc1C(=O)N1CCCC1)c1ccc(Cl)c([N+](=O)[O-])c1	-6	36*	-3	-1	2	5	25
CC(C)NC(=O)Nc1nnc([C@@H]2C[C@H](O)[C@@H](CO)O2)s1	x	6	x	x	-3	x	x
CC1(C(=O)NS(=O)(=O)C2CC2)CCCN(C(=O)c2cccnc2Oc2ccccc2)C1 (centres undefined)	x	2	x	x	-1	x	x
O=C(Nc1ccccc1-c1ccccc1)c1ccc(Cl)c([N+](=O)[O-])c1	0	56*	-3	1	0	31*	74*
CN(C)c1ccc(S(=O)(=O)NCC(=O)OCC(=O)Nc2cc(Cl)cc(Cl)c2)cc1[N+](=O)[O-]	0	31*	-1	0	4	19*	30*
COc1ccc(/C=N/NC(=O)C2COc3ccccc3O2)cc1OC (centres undefined)	0	29*	-2	-2	2	-2	-12
O=C(N[C@@H](Cc1ccccc1)C(=O)OCC(=O)N1CCOCC1)c1cccs1	1	13	0	1	-1	x	x
O=C(NCCCN1CCCC1=O)C(=O)NCC1OCCCN1S(=O)(=O)c1ccccc1 (centres undefined)	x	5	x	x	-1	x	x
Cc1ccc2c(c1)N(Cc1cccc(Cl)c1)C(=O)c1cccnc1O2	0	39*	2	1	2	-2	-2
